Assays:
Type in all cases: cell-based, Human
[1] = test system: cancer cell lines; assay: MTT growth inhibition assay, summary over the cancer cell line panel; conditions: 48 h; for cytotoxicity against the cancer cell lines: MTT
[2] = test system: HL-60 cells; assay: Hoechst 33258 staining; conditions: HL-60, 0.25-1.0 µM, 24 h
Summary of the method: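 HL-60 cells seeded at 1×10⁵ per well and incubated 24 h with test compound at 0.25, 0.5 and 1.0 µM. After phase-contrast imaging, nuclei stained with Hoechst 33258 (5 µg/mL, 10 min), washed twice with PBS and fixed in 4% PFA/PBS for 10 min at 25 °C. Apoptotic chromatin condensation or fragmentation assessed; fluorescence at ex 365/em 460 nm.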

[3] = test system: cyclin B1, CDK1, caspase 3 in HL-60 cells; assay: Western blot of cyclin B1, CDK1 and caspase 3, HL-60; conditions: HL-60, 24 h
Summary of the method: (§1)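 Cells grown in RPMI-1640 with 10% FBS at 37 °C, 5% CO₂, then treated with test compound at graded concentrations for 24 h. Harvested cells lysed on ice for 30 min and spun at 12,000 g for 20 min. Protein quantified by Bradford, denatured in Tris-HCl pH 6.8/DTT/SDS loading buffer, run on 10% SDS-PAGE and transferred to nitrocellulose. Detection by chemiluminescence, with β-actin as loading control.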

[4] = test system: H460 cells; assay: Cell cycle analysis by propidium iodide staining and flow cytometry, H460; conditions: H460, 1.0, 2.5, 5.0 µM, 24 h
Summary of the method: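 After 24 h exposure to test compound at 1.0, 2.5 or 5.0 µM, H460 cells were washed in PBS and fixed overnight in 70% ice-cold ethanol at −20 °C. They were then stained in the dark for 30 min with 0.1% Triton X-100, 0.2 mg/mL RNase and 20 µg/mL propidium iodide. DNA content was measured by flow cytometry and histograms were modelled for phase distribution.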

[5] = test system: cyclin B1, CDK1, caspase 3 in H460 cells; assay: Western blot of cyclin B1, CDK1 and caspase 3, H460; conditions: H460, 24 h
Summary of the method: as §1

[6] = test system: H460 cells; assay: Hoechst 33258 staining; conditions: H460, 1.0-5.0 µM, 24 h
Summary of the method: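 H460 cells plated at 5×10⁴ per well and exposed to test compound at 1.0, 2.5 and 5.0 µM for 24 h. Cells photographed under phase contrast, then stained with 5 µg/mL Hoechst 33258 for 10 min, washed twice in PBS and fixed in 4% PFA/PBS for 10 min at 25 °C. Nuclei scored for chromatin condensation or fragmentation; fluorescence read at ex 365/em 460 nm.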

For `O=c1cc(-c2ccccc2)c2cc3c(cc2[nH]1)OCO3` [Compound 12a, 6,7-Methylenedioxy-4-phenylquinolin-2(1H)-one], the “cytotoxicity against the cancer cell lines” value (shortened to “cytotoxicity”) [1] was “poor cytotoxicity”.

With `COc1ccc(-c2cc(=O)[nH]c3cc4c(cc23)OCO4)c(OC)c1` [Compound 12e, 6,7-Methylenedioxy-4-(2,4-dimethoxyphenyl)quinolin-2(1H)-one] the “apoptotic morphology by Hoechst 33258 staining” value [2] was “typical apoptotic characteristics”, the “CDK1 protein expression level” value [3] was “decreased in a concentration-dependent manner” and the “caspase 3 cleavage (17 kDa)” value [3] was “induced caspase 3 cleavage”. For the same compound, the “cyclin B1 protein expression” value [3] was “transient increase followed by a decrease”, the “percentage of G2/M cells” value [4] was “increased” and the “CDK1 protein expression level” value [5] was “increased in a concentration-dependent manner”. The “caspase 3 cleavage (17 kDa)” value [5] was “induced caspase 3 cleavage” and the “apoptotic morphology by Hoechst 33258 staining” value [6] was “typical apoptotic characteristics”.

With `COc1cc(-c2cc(=O)[nH]c3cc4c(cc23)OCO4)cc(OC)c1OC` [Compound 12k, 6,7-Methylenedioxy-4-(3,4,5-trimethoxyphenyl)quinolin-2(1H)-one] the IC50 ([1]; Homo sapiens, read-out: IC50 range over cancer cell lines) was 0.93 to 7.6 µM.

`O=c1cc(-c2ccccc2F)c2cc3c(cc2[nH]1)OCO3` [Compound 12l, 4-(2-Fluorophenyl)-6,7-methylenedioxyquinolin-2(1H)-one] was tested, and the “cytotoxicity” value [1] was “weak cytotoxicity”.

`O=c1cc(-c2cccc(F)c2)c2cc3c(cc2[nH]1)OCO3` [Compound 12m, 4-(3-Fluorophenyl)-6,7-methylenedioxyquinolin-2(1H)-one] was tested, and the “cytotoxicity” value [1] was “weak cytotoxicity”.

With `O=c1cc(-c2ccc(F)cc2)c2cc3c(cc2[nH]1)OCO3` [Compound 12n, 4-(4-Fluorophenyl)-6,7-methylenedioxyquinolin-2(1H)-one] the “cytotoxicity” value [1] was “weak cytotoxicity”.

From publication PMC3822768 (Bioorganic & medicinal chemistry, 2013)
